Measured values of several laboratories.
Cell line: HepG2
Effect on: cell growth or viability

SMILES	method	concentration	time	measurement	result
CC(=NNC(=S)Nc1ccccc1)c1ccc(Nc2nnc(-c3ccc(Cl)cc3)c3ccccc23)cc1	MTT	0.625 µM	24 h	viability	79.5%
COc1ccc(-c2cc(-c3ccc(Br)cc3)c3c(=O)n(C)c(=O)n(C)c3n2)cc1	MTT	–	48 h	IC50	8.49 µM
CC(=O)Nc1ccc(/C(C)=N/N=c2\sc(C(C)=O)nn2-c2ccc(C)cc2)cc1	MTT	1.25 µM	–	viability	99.8%
C/C(=N\N=C1/NC(=O)/C(=C\c2ccc(F)cc2)S1)c1ccccn1	SRB	100 µg/mL	48 h	inhibition	57.6%
CCOC(=O)c1nn(-c2cccc(Cl)c2)/c(=N/N=C(\C)c2ccc(NC(=O)c3ccc(Cl)cc3)cc2)s1	MTT	78 nM	–	viability	73.1%
O=C(Nc1ccccc1)Nc1ccc(Oc2nnc(-c3ccc(Cl)cc3)c3ccccc23)cc1	MTT	0.312 µM	24 h	viability	7.03%
COc1ccc(-c2cc(-c3ccc(Br)cc3)c3c(=O)[nH]c(=O)[nH]c3n2)cc1	MTT	–	48 h	IC50	11.2 µM
CC(=NNC(=O)COc1ccc2c(C)c(Cc3ccccc3)c(=O)oc2c1C)c1ccc(Br)cc1	MTT	0.4 µg/mL	–	viability	58%
CC(=O)c1nn(-c2ccc(C)cc2)/c(=N/N=C(\C)c2ccc(NC(=O)c3ccccc3)cc2)s1	MTT	5 µM	–	viability	6.81%
CC(=NNC(=O)c1ccccc1O)c1ccc(Nc2nnc(-c3ccc(Cl)cc3)c3ccccc23)cc1	MTT	2.5 µM	–	cell death	62.1%
CN(C)c1cc(NC(=O)Cc2cscn2)c(O)c2c1C[C@H]1C[C@H]3[C@H](N(C)C)C(O)=C(C(N)=O)C(=O)[C@@]3(O)C(O)=C1C2=O	ATP luminescence	–	72 h	IC50	75.8 µg/mL
CC(=NNC(=O)c1ccncc1)c1ccc(Nc2nnc(-c3ccc(Cl)cc3)c3ccccc23)cc1	MTT	2.5 µM	24 h	viability	3.92%
COc1ccc(-c2cc(-c3ccc(Cl)cc3)c3c(=O)n(C)c(=O)n(C)c3n2)cc1	MTT	–	48 h	IC50	17.3 µM
O=C(Nc1ccc(Oc2nnc(-c3ccc(Cl)cc3)c3ccccc23)cc1)c1ccccc1	MTT	10 µM	24 h	viability	4.07%
CC(=O)c1nn(-c2ccccc2Cl)/c(=N/N=C(\C)c2ccc(NC(=O)c3ccccc3)cc2)s1	MTT	1.25 µM	–	viability	5.77%
